Measured values taken from ChEMBL document CHEMBL4002595, “Metadynamics for Perspective Drug Design: Computationally Driven Synthesis of New Protein-Protein Interaction Inhibitors Targeting the EphA2 Receptor” (J Med Chem, 2017).
Converted amounts (≈) assume the structure as drawn. The source made the active and inactive calls. The calls are words filed in the database; no cut-off is given here.

Columns and labels:
Ephrin type-A receptor 2 = Ephrin type-A receptor 2 (Mus musculus, UniProt Q03145); experiment: Displacement of biotinylated ephrin-A1-Fc from recombinant mouse EphA2 receptor preincubated for 1 hr followed by biotinylated ephrin-A1-Fc addition measured after 4 hrs by ELISA method
Chain of Ephrin type-A receptor 2 (Q03145 whole entry): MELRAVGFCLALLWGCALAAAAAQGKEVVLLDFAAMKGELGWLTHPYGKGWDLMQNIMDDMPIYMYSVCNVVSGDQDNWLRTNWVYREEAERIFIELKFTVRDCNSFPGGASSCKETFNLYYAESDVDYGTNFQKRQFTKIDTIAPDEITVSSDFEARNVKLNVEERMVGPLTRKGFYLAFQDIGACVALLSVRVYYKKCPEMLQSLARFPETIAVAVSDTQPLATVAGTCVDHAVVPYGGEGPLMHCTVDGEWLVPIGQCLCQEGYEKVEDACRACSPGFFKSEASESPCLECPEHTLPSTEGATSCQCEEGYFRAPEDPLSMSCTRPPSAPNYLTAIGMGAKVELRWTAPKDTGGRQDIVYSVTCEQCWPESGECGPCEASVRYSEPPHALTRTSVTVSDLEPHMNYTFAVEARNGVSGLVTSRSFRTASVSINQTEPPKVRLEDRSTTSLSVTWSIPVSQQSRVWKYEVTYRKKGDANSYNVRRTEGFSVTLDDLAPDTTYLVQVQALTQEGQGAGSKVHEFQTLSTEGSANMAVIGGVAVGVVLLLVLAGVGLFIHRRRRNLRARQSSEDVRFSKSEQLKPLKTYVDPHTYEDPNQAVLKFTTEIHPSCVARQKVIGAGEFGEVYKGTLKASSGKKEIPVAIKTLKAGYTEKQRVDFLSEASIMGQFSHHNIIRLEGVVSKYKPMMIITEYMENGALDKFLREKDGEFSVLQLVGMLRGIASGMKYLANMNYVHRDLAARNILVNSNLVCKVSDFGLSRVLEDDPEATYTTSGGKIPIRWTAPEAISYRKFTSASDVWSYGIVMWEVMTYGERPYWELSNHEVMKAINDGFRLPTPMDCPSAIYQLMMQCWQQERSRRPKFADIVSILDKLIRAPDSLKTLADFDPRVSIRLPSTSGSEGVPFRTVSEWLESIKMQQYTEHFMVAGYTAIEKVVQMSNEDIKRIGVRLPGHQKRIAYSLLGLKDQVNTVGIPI

[1] = target: Ephrin type-A receptor 2 (Mus musculus) (UniProt Q03145); experiment: Displacement of biotinylated ephrin-A1-Fc from recombinant mouse EphA2 receptor up to 100 uM preincubated for 1 hr followed by biotinylated ephrin-A1-Fc addition measured after 4 hrs by ELISA method
Chain of Ephrin type-A receptor 2 (Mus musculus) (Q03145 whole entry): as above
In short: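 EphA2-Fc (1 µg mL⁻¹ in PBS pH 7.4) was coated overnight at 4 °C, then blocked with PBS + 0.5% BSA for 1 h at 37 °C. Compounds in 1% DMSO were added for 1 h at 37 °C. Biotinylated ephrin-A1-Fc was then added at its K_D for 4 h at 37 °C. Detection used streptavidin-HRP (20 min, RT), TMB/H₂O₂, HCl stop and A450. IC₅₀ came from one-site competition nonlinear regression; mean of ≥3 independent experiments.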

Liver [2] = experiment: Drug level in mouse liver microsomes treated with (S)-3-((S)-4-((5R,8R,9S,10S,13R,14S,17R)-3-hydroxy-10,13-dimethylhexadecahydro-1H-cyclopenta[a]phenanthren-17-yl)pentanamido)-4-(1H-indol-3-yl)butanoic acid by HPLC-ESI-MS/MS analysis
[3] = n-Octanol-buffer partition co-efficient, log D of the compound at pH 7.4 incubated overnight by shake-flask method; assay type: physicochemical
In short: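 Shake-flask n-octanol/buffer partition at 25 ± 3 °C against 50 mM MOPS pH 7.4, ionic strength 0.15 M with KCl. Pre-saturated phases equilibrated overnight. Each phase diluted in MeOH with internal standard and analysed by HPLC-ESI-MS/MS. Mean of three independent partitions using different octanol/buffer volume ratios.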

[4] = Kinetic solubility in MOPS buffer at pH 7.4 measured after 4 hrs by HPLC-ESI-MS/MS analysis; assay type: physicochemical; conditions: read-out: Kinetic_solubility
In short: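 DMSO stock (10 mM) diluted into 50 mM MOPS pH 7.4, ionic strength 0.15 M with KCl, final 1% DMSO. Agitated 4 h at 25 ± 3 °C, centrifuged 1,000 g 10 min. Supernatant diluted 1:1 with MeOH containing internal standard, quantified by HPLC-ESI-MS/MS against per-compound MeOH calibration curves.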

[5] = Stability in mouse plasma assessed as compound remaining at 1 uM after 24 hrs by HPLC-ESI-MS/MS analysis; assay type: ADME, cell-free; conditions: read-out: Stability
In short: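 Mouse plasma diluted to 80% (v/v) with 100 mM PBS pH 7.4. Compound added at 1 μM final with 1% v/v DMSO, held at 37 °C. Aliquots taken at intervals, quenched with two volumes MeCN, centrifuged 9,000 g 10 min at 4 °C. Percent remaining measured by HPLC-ESI-MS/MS.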

[6] = Half-life in mouse liver microsomes at 1 uM in presence of NADPH by HPLC-ESI-MS/MS analysis; assay type: ADME, microsome
[7] = Cmax in mouse at 30 mg/kg, administered as single dose via oral gavage by HPLC-ESI-MS/MS analysis; assay type: ADME, organism-based; parameters: dose 30 mg/kg, route oral; conditions: in vivo
In short: (§1)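 Male mice, fasted, groups of four; single oral gavage at 30 mg/kg in 0.5% methylcellulose (10/90 v/v). Tail-puncture blood at 5-7 time points between 15 and 1440 min, centrifuged 5000 rpm 10 min, plasma stored at -20 °C, quantified by HPLC-ESI-MS/MS. Reported as means ± SEM.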

[8] = Tmax in mouse at 30 mg/kg, administered as single dose via oral gavage by HPLC-ESI-MS/MS analysis; assay type: ADME, organism-based; conditions: in vivo; in short: as §1
Plasma [9] = experiment: Drug uptake in mouse plasma at 30 mg/kg, administered as single dose via oral gavage after 24 hrs by HPLC-ESI-MS/MS analysis; assay type: ADME, organism-based; conditions: in vivo
In short: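 Male mice (fasted, four per group) received a single esophageal gavage of 30 mg/kg in 0.5% methylcellulose. Tail-puncture blood was taken at 5–7 time points between 15 and 1440 min. Plasma was separated by centrifugation (5000 rpm, 10 min), stored at –20 °C and quantified by HPLC-ESI-MS/MS. Data are means ± SEM.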

Liver [10] = experiment: Drug metabolism in mouse liver microsomes assessed as (S)-3-((S)-4-((5R,8R,9S,10S,13R,14S,17R)-10,13-dimethyl-3-oxohexadecahydro-1H-cyclopenta[a]phenanthren-17-yl)pentanamido)-4-(1H-indol-3-yl)butanoic acid formation by HPLC-ESI-MS/MS analysis; assay type: ADME, microsome
Plasma [11] = experiment: Drug uptake in mouse plasma at 30 mg/kg, administered as single dose via oral gavage after 120 min by HPLC-ESI-MS/MS analysis; conditions: in vivo

`CSCC[C@@H](CC(=O)O)NC(=O)CC[C@@H](C)[C@H]1CC[C@H]2[C@@H]3CC[C@@H]4C[C@H](O)CC[C@]4(C)[C@H]3CC[C@]12C` gave an IC50 (Ephrin type-A receptor 2) of 83 µM.
For `CC(C)C[C@@H](CC(=O)O)NC(=O)CC[C@@H](C)[C@H]1CC[C@H]2[C@@H]3CC[C@@H]4C[C@H](O)CC[C@]4(C)[C@H]3CC[C@]12C`, the inhibition [1] was “inactive”.
Work on `CC(C)[C@@H](CC(=O)O)NC(=O)CC[C@@H](C)[C@H]1CC[C@H]2[C@@H]3CC[C@@H]4C[C@H](O)CC[C@]4(C)[C@H]3CC[C@]12C` yielded an IC50 (Ephrin type-A receptor 2) of 10 µM.
In the case of `C[C@H](CCC(=O)N[C@H](CC(=O)O)Cc1c[nH]c2ccccc12)[C@H]1CC[C@H]2[C@@H]3CC[C@@H]4CC(=O)CC[C@]4(C)[C@H]3CC[C@]12C`, the Drug metabolism (Liver [2]) is reported as “Metabolite_Detected”.
For `C[C@H](CCC(=O)N[C@H](CC(=O)O)Cc1c[nH]c2ccccc12)[C@H]1CC[C@H]2[C@@H]3CC[C@@H]4C[C@H](OC(N)=O)CC[C@]4(C)[C@H]3CC[C@]12C`, the IC50 (Ephrin type-A receptor 2) was 0.8 µM, the logD [3] was 5.01 and the solubility kinetic at 4 h [4] was 18.7 µM (≈ 11.6 µg/mL). It also gave a remaining at 24 h, 1 µM [5] of 98.2%, a half-life at 1 µM [6] of 2.6 h and a Cmax [7] of 870 nM. The Tmax [8] was 1 h and the Drug uptake (Plasma [9]) was “Active”.
In the case of `C[C@H](CCC(=O)N[C@H](CC(=O)O)Cc1csc2ccccc12)[C@H]1CC[C@H]2[C@@H]3CC[C@@H]4C[C@H](O)CC[C@]4(C)[C@H]3CC[C@]12C`, the IC50 (Ephrin type-A receptor 2) is reported as 1.8 µM.
For `C[C@H](CCC(=O)NCCC(=O)O)[C@H]1CC[C@H]2[C@@H]3CC[C@@H]4C[C@H](O)CC[C@]4(C)[C@H]3CC[C@]12C`, the IC50 (Ephrin type-A receptor 2) was 29 µM.
In the case of `C[C@H](CCC(=O)N[C@H](CC(=O)O)c1ccccc1)[C@H]1CC[C@H]2[C@@H]3CC[C@@H]4C[C@H](O)CC[C@]4(C)[C@H]3CC[C@]12C`, the IC50 (Ephrin type-A receptor 2) is reported as 14 µM.
In the case of `C[C@H](CCC(=O)NCCS(=O)(=O)O)[C@H]1CC[C@H]2[C@@H]3CC[C@@H]4C[C@H](O)CC[C@]4(C)[C@H]3CC[C@]12C` [TAUROLITHOCHOLIC ACID], the IC50 (Ephrin type-A receptor 2) is reported as 72 µM.
In the case of `C[C@H](CCC(=O)N[C@H](CC(=O)O)Cc1c[nH]c2ccccc12)[C@H]1CC[C@H]2[C@@H]3CC[C@@H]4CCCC[C@]4(C)[C@H]3CC[C@]12C`, the IC50 (Ephrin type-A receptor 2) is reported as 28 µM.
In the case of `C[C@H](CCC(=O)N[C@@H](CCc1ccccc1)CC(=O)O)[C@H]1CC[C@H]2[C@@H]3CC[C@@H]4C[C@H](O)CC[C@]4(C)[C@H]3CC[C@]12C`, the inhibition [1] is reported as “inactive”.
In the case of `C[C@H](CCC(=O)N[C@H](CC(=O)O)Cc1c[nH]c2ccccc12)[C@H]1CC[C@H]2[C@@H]3CC[C@@H]4C[C@H](O)CC[C@]4(C)[C@H]3CC[C@]12C`, the Drug metabolism (Liver [10]) is reported as “Metabolite_Detected”, the solubility kinetic at 4 h [4] is reported as 31.8 µM (≈ 18.3 µg/mL) and the half-life at 1 µM [6] is reported as 0.28 h. The Cmax [7] was 10 nM and the Drug uptake (Plasma [11]) was “Active”.
`C[C@H](CCC(=O)N[C@H](CC(=O)O)Cc1c[nH]c2ccccc12)[C@H]1CC[C@H]2[C@@H]3CC[C@@H]4C/C(=N/O)CC[C@]4(C)[C@H]3CC[C@]12C` showed an IC50 (Ephrin type-A receptor 2) of 3.1 µM, a logD [3] of 4.23 and a solubility kinetic at 4 h [4] of 51.9 µM (≈ 30.6 µg/mL). It also gave a remaining at 24 h, 1 µM [5] of 93.7%, a half-life at 1 µM [6] of 1.01 h and a Cmax [7] of 400 nM. For the same molecule, the Tmax [8] was 1 h.
In the case of `CO/N=C1\CC[C@@]2(C)[C@H](CC[C@@H]3[C@@H]2CC[C@]2(C)[C@@H]([C@H](C)CCC(=O)N[C@H](CC(=O)O)Cc4c[nH]c5ccccc45)CC[C@@H]32)C1`, the IC50 (Ephrin type-A receptor 2) is reported as 13 µM.
In the case of `C[C@H](CCC(=O)NCCCCC(=O)O)[C@H]1CC[C@H]2[C@@H]3CC[C@@H]4C[C@H](O)CC[C@]4(C)[C@H]3CC[C@]12C`, the inhibition [1] is reported as “inactive”.
`C[C@H](CCC(=O)N[C@H](CC(=O)O)Cc1cccc2ccccc12)[C@H]1CC[C@H]2[C@@H]3CC[C@@H]4C[C@H](O)CC[C@]4(C)[C@H]3CC[C@]12C` gave an IC50 (Ephrin type-A receptor 2) of 3.9 µM.
`C[C@H](CCC(=O)N[C@H](CC(=O)O)Cc1ccccc1)[C@H]1CC[C@H]2[C@@H]3CC[C@@H]4C[C@H](O)CC[C@]4(C)[C@H]3CC[C@]12C` showed an IC50 (Ephrin type-A receptor 2) of 18 µM.
For `C[C@H](CCC(=O)O)[C@H]1CC[C@H]2[C@@H]3CC[C@@H]4C[C@H](O)CC[C@]4(C)[C@H]3CC[C@]12C` [LITHOCHOLIC ACID], the IC50 (Ephrin type-A receptor 2) was 79 µM.
In the case of `COC(=O)CCNC(=O)CC[C@@H](C)[C@H]1CC[C@H]2[C@@H]3CC[C@@H]4C[C@H](O)CC[C@]4(C)[C@H]3CC[C@]12C`, the inhibition [1] is reported as “inactive”.
For `C[C@H](CCC(=O)NCCCC(=O)O)[C@H]1CC[C@H]2[C@@H]3CC[C@@H]4C[C@H](O)CC[C@]4(C)[C@H]3CC[C@]12C`, the inhibition [1] was “inactive”.
